Test results: ChEMBL document CHEMBL3351900, “Conjugation of a nonspecific antiviral sapogenin with a specific HIV fusion inhibitor: a promising strategy for discovering new antiviral therapeutics” (J Med Chem, 2014)
Converted amounts (≈) assume the structure as drawn. The source made the active and inactive calls. No cut-off for these calls is given here. Square brackets hold non-standard residues; d marks the D form. Peptide text beside a SMILES is read from it. * marks the point of attachment. X1 = C=CCOC(=O)[C@]12CC[C@@H](C(=C)C)[C@@H]1[C@H]1CC[C@@H]3[C@@]4(C)CC[C@H](OC(=O)CCc5cn(CC(=O)*)nn5)C(C)(C)[C@@H]4CC[C@@]3(C)[C@]1(C)CC2; βAla = NCCC(=O)O

Experiments:
[1] = test system: Human immunodeficiency virus 1; experiment: Ratio of EC50 for T20-resistant HIV1 NL4-3 harboring gp41 D36G/V38A/N42T mutant infected in human MT2 cells to EC50 for T20-sensitive HIV1 NL4-3 harboring gp41 D36G mutant infected in human MT2 cells; assay type: functional
Summary of the method: (§1)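 MT-2 cells (1 × 10⁴) infected with 100 TCID₅₀ of HIV-1 NL4-3 gp41 mutant virus with or without peptide at graded concentrations. Culture supernatants collected on day 4 postinfection and p24 antigen measured by ELISA. Percent inhibition and EC₅₀ calculated, triplicate, mean ± standard deviation. Fold change = EC₅₀ against each mutant divided by EC₅₀ against the D36G strain.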

[2] = test system: Human immunodeficiency virus 1; experiment: Antiviral activity against HIV1 3B infected in human MT2 cells assessed as inhibition of viral entry compound treated at 100 nM at 1 hr post infection measured 3 to 4 days post infection by time-of-addition assay
[3] = Half life of the compound at 8 ug/ml by proteinase K digestion assay; assay type: ADME
[4] = test system: Human immunodeficiency virus 1; experiment: Antiviral activity against HIV1 BaL infected in human […] cells assessed as inhibition of viral replication; assay type: functional, organism-based; conditions: Human immunodeficiency virus 1, BaL
Summary of the method: (§2)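 MT-2 cells (1 × 10⁴) infected with 100 TCID₅₀ virus with or without peptides at graded concentrations. Culture supernatants collected on day 4 postinfection; p24 antigen quantified by ELISA. Percent inhibition and EC₅₀ calculated; tested in triplicate, mean ± standard deviation.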

[5] = test system: Human immunodeficiency virus 1; experiment: Ratio of EC50 for T20-resistant HIV1 NL4-3 harboring gp41 D36G/V38A/N42D mutant infected in human MT2 cells to EC50 for T20-sensitive HIV1 NL4-3 harboring gp41 D36G mutant infected in human MT2 cells; assay type: functional; summary of the method: as §1
[6] = Solubility of the compound in pure water by UV spectrophotometry; assay type: physicochemical
Summary of the method: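 About 1 mg of peptide dissolved in 10 μL water or PBS and centrifuged. Supernatant concentration of the tyrosine-containing conjugate determined from UV absorbance at 280 nm.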

[7] = Half life in rat kidney homogenate at 8 ug/ml; assay type: ADME, tissue-based
[8] = test system: Human immunodeficiency virus 1; experiment: Antiviral activity against T20-resistant HIV1 NL4-3 harboring gp41 D36G/V38E/N42S mutant infected in human MT2 cells; assay type: functional, organism-based; summary of the method: as §2
[9] = Half life in rat liver homogenate at 8 ug/ml; assay type: ADME, tissue-based
[10] = Volume of distribution in rat at 4 mg/kg, iv administered as single dose; assay type: ADME, organism-based; set-up: dose 4 mg/kg, route intravenous; conditions: in vivo
Summary of the method: (§3)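 Rats given one intravenous dose of 4 mg/kg. Peptide measured in plasma over time. Parameters (AUC(0−t), MRT(0−t), t1/2, Vd, Cmax) derived by model-independent analysis.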

[11] = test system: Human immunodeficiency virus 1; experiment: Ratio of EC50 for T20-resistant HIV1 NL4-3 harboring gp41 D36G/N42T/N43K mutant infected in human MT2 cells to EC50 for T20-sensitive HIV1 NL4-3 harboring gp41 D36G mutant infected in human MT2 cells; assay type: functional; summary of the method: as §1
[12] = Selectivity index, ratio of CC50 for human MT2 cells to EC50 for HIV1 3B infected in human MT2 cells; assay type: toxicity, cell-based; conditions: read-out: Ratio CC50/EC50
[13] = test system: Human immunodeficiency virus 1; experiment: Antiviral activity against T20-resistant HIV1 NL4-3 harboring gp41 D36G/V38A/N42D mutant infected in human MT2 cells; assay type: functional, organism-based; summary of the method: as §2
[14] = test system: Human immunodeficiency virus 1; experiment: Antiviral activity against T20-resistant HIV1 NL4-3 harboring gp41 D36G/V38A mutant infected in human MT2 cells; assay type: functional, organism-based; summary of the method: as §2
[15] = Cytotoxicity against human MT2 cells after 4 days by XTT assay; assay type: cell-based
Summary of the method: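 MT-2 cells (5 × 10⁵/mL) mixed with equal volumes of graded conjugate concentrations and held at 37 °C for 4 days. XTT (1 mg/mL) with 0.02 μM phenazine methosulfate added for 4 h, then A450 read. CC50 calculated from the dose–response.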

[16] = Mean residence time in rat at 4 mg/kg, iv administered as single dose; assay type: ADME, organism-based; set-up: dose 4 mg/kg, route intravenous; conditions: in vivo; summary of the method: as §3
[17] = test system: Human immunodeficiency virus 1; experiment: Ratio of EC50 for T20-resistant HIV1 NL4-3 harboring gp41 D36G/V38E/N42S mutant infected in human MT2 cells to EC50 for T20-sensitive HIV1 NL4-3 harboring gp41 D36G mutant infected in human MT2 cells; assay type: functional; summary of the method: as §1
Rattus norvegicus [18] = experiment: AUC (0 to t) in rat at 4 mg/kg, iv administered as single dose; assay type: ADME, organism-based, Plasma; set-up: dose 4 mg/kg, route intravenous; conditions: in vivo; summary of the method: as §3
[19] = test system: Human immunodeficiency virus 1; experiment: Ratio of EC50 for T20-resistant HIV1 NL4-3 harboring gp41 D36G/V38A mutant infected in human MT2 cells to EC50 for T20-sensitive HIV1 NL4-3 harboring gp41 D36G mutant infected in human MT2 cells; assay type: functional; summary of the method: as §1
[20] = test system: Human immunodeficiency virus 1; experiment: Antiviral activity against T20-sensitive HIV1 NL4-3 harboring gp41 D36G mutant infected in human MT2 cells; assay type: functional, organism-based; summary of the method: as §2
Rattus norvegicus [21] = experiment: Cmax in rat at 4 mg/kg, iv administered as single dose; assay type: ADME, organism-based; set-up: dose 4 mg/kg, route intravenous; conditions: in vivo; summary of the method: as §3
[22] = test system: Human immunodeficiency virus 1; experiment: Antiviral activity against T20-resistant HIV1 NL4-3 harboring gp41 D36G/V38A/N42T mutant infected in human MT2 cells; assay type: functional, organism-based; summary of the method: as §2
[23] = test system: Human immunodeficiency virus 1; experiment: Antiviral activity against HIV1 3B infected in human MT2 cells assessed as inhibition of viral p24 antigen production by ELISA; assay type: functional, organism-based; conditions: Human immunodeficiency virus 1, 3B; summary of the method: as §2
Rattus norvegicus [24] = experiment: Half life in rat at 4 mg/kg, iv at 4 mg/kg, iv administered as single dose; assay type: ADME, organism-based; conditions: in vivo; summary of the method: as §3
[25] = target: GP41 (Human immunodeficiency virus 1) (UniProt Q76270); experiment: Ratio of EC50 for HIV1 gp41-induced cell-cell fusion between viral envelope expressing human HL2/3 cells to CD4/CCR5 receptor expressing TZM-bl cells with wash out to EC50 for HIV1 gp41-induced cell-cell fusion between viral envelope expressing human HL2/3 cells to CD4/CCR5 receptor expressing TZM-bl cells; assay type: cell-based
Summary of the method: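 Peptides preincubated with TZM-bl cells at 37 °C for 1 h, with or without washing away unbound peptide. EC50 compared between washed and unwashed cells, giving the n-fold change. Triplicates, mean ± SD.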

[26] = test system: Human immunodeficiency virus 1; experiment: Antiviral activity against T20-resistant HIV1 NL4-3 harboring gp41 D36G/N42T/N43K mutant infected in human MT2 cells; assay type: functional, organism-based; summary of the method: as §2

C=CCOC(=O)[C@]12CC[C@@H](C(=C)C)[C@@H]1[C@H]1CC[C@@H]3[C@@]4(C)CC[C@H](OC(=O)CCc5cn(CC(=O)NCCCC[C@H](NC(=O)CCNC(=O)[C@H](CC(C)C)NC(=O)[C@H](CC(C)C)NC(=O)[C@H](CCC(=O)O)NC(=O)[C@H](CCC(N)=O)NC(=O)[C@H](CCC(=O)O)NC(=O)[C@H](CC(N)=O)NC(=O)[C@H](CCCCN)NC(=O)[C@H](CCC(=O)O)NC(=O)[C@H](CCC(N)=O)NC(=O)[C@H](CCC(N)=O)NC(=O)[C@H](CC(N)=O)NC(=O)[C@H](CCC(N)=O)NC(=O)[C@H](CO)NC(=O)[C@H](CCC(=O)O)NC(=O)[C@H](CCC(=O)O)NC(=O)[C@@H](NC(=O)[C@H](CC(C)C)NC(=O)[C@H](CO)NC(=O)[C@H](Cc6cnc[nH]6)NC(=O)[C@@H](NC(=O)[C@H](CC(C)C)NC(=O)[C@H](CO)NC(=O)[C@@H](NC(=O)[C@H](Cc6ccc(O)cc6)NC(=O)[C@H](CC(N)=O)NC(=O)[C@H](CC(N)=O)NC(C)=O)[C@@H](C)O)[C@@H](C)CC)[C@@H](C)CC)C(N)=O)nn5)C(C)(C)[C@@H]4CC[C@@]3(C)[C@]1(C)CC2 (Ac-NNYTSLIHSLIEESQNQQEKNEQELL[βAla]K(X1)-NH2)
Ratio EC50 [1]: 10 | inhibition [2]: Active | half-life at 8 ug/ml [3]: 54.3 min | EC50 [4]: 6.9 nM | Ratio EC50 [5]: 1.2 | solubility [6]: 18.2 mg/mL (≈ 4.55 mM) | half-life at 8 ug/ml [7]: 35.9 min | EC50 [8]: 322 nM | half-life at 8 ug/ml [9]: 48.9 min | Vd [10]: 0.17 L/kg | Ratio EC50 [11]: 6.5 | selectivity ratio [12]: 3350 | EC50 [13]: 34.4 nM | EC50 [14]: 135 nM | CC50 at 96 h [15]: 14300 nM | MRT [16]: 191 min | Ratio EC50 [17]: 11 | AUCt (Rattus norvegicus [18]): 101 µg·h/mL | Ratio EC50 [19]: 4.6 | EC50 [20]: 29.2 nM | Cmax (Rattus norvegicus [21]): 40400 ng/mL | EC50 [22]: 308 nM | EC50 [23]: 4.28 nM | t1/2 (Rattus norvegicus [24]): 188 min | Ratio EC50 [25]: 11 | EC50 [26]: 192 nM
